Drawing on ChEMBL document CHEMBL4043235, “Design, semisynthesis and potent cytotoxic activity of novel 10-fluorocamptothecin derivatives” (Bioorg Med Chem Lett, 2017), this text covers IC50 for 6 molecules.

For orientation: IC50 means the concentration that inhibits the measured activity by half. A low value points to greater potency.

Common to all, as to type: functional, cell-based
Assay [1] can be described thus: Cytotoxicity against human KBVIN cells after 72 hrs by SRB assay. The method, boiled down:
(§1)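 Cells seeded at 3–5 × 10^3 per well in RPMI-1640 with 10% FBS holding various sample concentrations. Exposure 72 h. Attached cells fixed with cold 50% trichloroacetic acid for 30 min, then stained with 0.04% SRB for 30 min. Bound dye solubilized in 10 mM Tris-base, absorbance read at 515 nm. Three or more experiments; IC50 given as mean with standard deviation.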

Another assay concerns KB. The experiment in a line: Cytotoxicity against human KB cells after 72 hrs by SRB assay. The method, boiled down:
as §1
For orientation: The SRB assay estimates cell density from bound dye.

In another assay the test system is MCF7. The experiment in a line: Cytotoxicity against human MCF7 cells after 72 hrs by SRB assay. The settings on record: MCF7, 72 h. The method, boiled down: as §1
In the next assay the test system is A549. The experiment in a line: Cytotoxicity against human A549 cells after 72 hrs by SRB assay. The settings on record: A549, 72 h. The method, boiled down: as §1
The test system of a further assay is MDA-MB-231. In words: Cytotoxicity against human MDA-MB-231 cells after 72 hrs by SRB assay. The conditions noted are these: MDA-MB-231, 72 h. The method, boiled down: as §1

Consider `CC[C@@]1(OC(=O)CN/C(Cc2ccc(OC)cc2)=N/S(=O)(=O)c2ccc(C)cc2)C(=O)OCc2c1cc1n(c2=O)Cc2cc3cc(F)ccc3nc2-1`, for which the IC50 in assay [1] was 497 nM; with KB, 280 nM; with MCF7, 649 nM; in the assay on A549 it was 62.2 nM; in the assay with MDA-MB-231 it was 601 nM.

For the molecule `CC[C@@]1(O)C(=O)OCc2c1cc1n(c2=O)Cc2cc3c(CN(C)C)c(O)ccc3nc2-1` [TOPOTECAN], the IC50 with KB came to 102 nM; in the assay with MCF7, 666 nM; in the assay with A549, 112 nM; in the assay on MDA-MB-231 it was 773 nM.

With `CCc1c2c(nc3ccc(OC(=O)N4CCC(N5CCCCC5)CC4)cc13)-c1cc3c(c(=O)n1C2)COC(=O)[C@]3(O)CC` [IRINOTECAN], the IC50 is more than 20000 nM in assay [1], 7990 nM in the assay with KB and 15600 nM in the assay on MDA-MB-231.

Consider `CCc1c2c(nc3ccc(F)cc13)-c1cc3c(c(=O)n1C2)COC(=O)[C@@]3(CC)OC(=O)CN/C(Cc1ccc(OC)cc1)=N/S(=O)(=O)c1ccc(C)cc1`, for which the IC50 in assay [1] turned out to be 99.2 nM; in the assay with KB, 47 nM; with MCF7 it was 80.8 nM; in the assay with A549 it was 8.72 nM; in the assay on MDA-MB-231 it was 238 nM.

On to `CC[C@@]1(O)C(=O)OCc2c1cc1n(c2=O)Cc2cc3cc(F)ccc3nc2-1`, for which the IC50 worked out at 2950 nM in assay [1]; 185 nM with KB; 431 nM in the assay with MCF7; 58.6 nM with A549; 579 nM in the assay with MDA-MB-231.

Regarding `CCc1c2c(nc3ccc(F)cc13)-c1cc3c(c(=O)n1C2)COC(=O)[C@]3(O)CC`, the IC50 in assay [1] is 67 nM; in the assay on KB, 69.6 nM; with MCF7 it was 76.9 nM; in the assay on A549, 9.91 nM; in the assay with MDA-MB-231 it was 319 nM.
